According to ChEMBL document CHEMBL1154962, “Novel 6-N-arylcarboxamidopyrazolo[4,3-d]pyrimidin-7-one derivatives as potential anti-cancer agents” (2010):

system: SK-OV-3; experiment: Cytotoxicity against human SKOV3 cells at 100 uM after 2 days by sulforhodamine B assay; type: functional; conditions: SK-OV-3, 48 h
Summary of the method: (§1)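 Five human cancer lines (HT-29, DU-145, A-549, SK-MEL-2, SK-OV-3) seeded at 3–7 × 10³ cells/well; compounds at 100 µM added in duplicate; 37 °C, 5% CO₂, two days. Fixed with formalin, SRB stained, washed with 1% acetic acid, dye solubilized in 10 mM unbuffered Tris base; OD at 520 nm. Read-out is % inhibition.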

| Structure (SMILES) | inhibition at 100 µM |
| --- | --- |
| COc1cccc(-c2nc3c(-c4ccco4)n[nH]c3c(=O)n2NC(=O)c2ccccc2)c1 | 35.2% |

system: HT-29; experiment: Cytotoxicity against human HT-29 cells at 100 uM after 2 days by sulforhodamine B assay; type: functional; conditions: HT-29, 48 h; summary of the method: as §1

| Structure (SMILES) | inhibition at 100 µM |
| --- | --- |
| COc1cccc(Cc2nc3c(-c4ccc(Cl)cc4)n[nH]c3c(=O)n2NC(=O)c2ccccc2)c1 | 89.3% |
| CCCCCc1nc2c(-c3ccc(Cl)cc3)n[nH]c2c(=O)n1NC(=O)c1cccc(C)c1 | 90.5% |
| O=C(Nn1c(-c2cccc([N+](=O)[O-])c2)nc2c(-c3cccc(Cl)c3)n[nH]c2c1=O)c1ccccc1 | 89.8% |
| O=C(Cc1ccccc1)Nn1c(CC2CCCCC2)nc2c(-c3ccc(Cl)cc3)n[nH]c2c1=O | 85.5% |
| CC(C)(C)c1ccc(C(=O)Nn2c(CCC3CCCC3)nc3c(-c4ccc(Cl)cc4)n[nH]c3c2=O)cc1 | 76.8% |
| O=C(Nn1c(CCC2CCCC2)nc2c(-c3ccc(Cl)cc3)n[nH]c2c1=O)c1ccccc1 | 87.3% |
| O=C(Nn1c(-c2ccccc2)nc2c(-c3ccc(Cl)cc3)n[nH]c2c1=O)c1ccccc1 | 92% |
| COc1cccc(-c2nc3c(-c4ccco4)n[nH]c3c(=O)n2NC(=O)c2ccccc2)c1 | 49.8% |

target: T1, Aurora kinase A (Homo sapiens) (UniProt O14965); experiment: Inhibition of human Aurora A at 10 uM; conditions: not given
T1 sequence (whole entry): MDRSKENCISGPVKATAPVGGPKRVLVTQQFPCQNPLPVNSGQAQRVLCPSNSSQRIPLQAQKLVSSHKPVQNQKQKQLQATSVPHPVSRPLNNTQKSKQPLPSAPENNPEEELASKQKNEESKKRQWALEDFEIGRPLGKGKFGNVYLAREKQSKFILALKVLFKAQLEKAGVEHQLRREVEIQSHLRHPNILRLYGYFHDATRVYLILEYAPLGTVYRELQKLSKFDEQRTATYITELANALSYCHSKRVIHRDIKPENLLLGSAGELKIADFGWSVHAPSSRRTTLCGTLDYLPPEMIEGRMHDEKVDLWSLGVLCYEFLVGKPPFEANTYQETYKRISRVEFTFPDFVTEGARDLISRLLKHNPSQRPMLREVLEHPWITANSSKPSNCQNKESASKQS

| Structure (SMILES) | inhibition |
| --- | --- |
| CCCCCc1nc2c(-c3ccc(Cl)cc3)n[nH]c2c(=O)n1NC(=O)c1cccc(C)c1 | 93% |
| O=C(Cc1ccccc1)Nn1c(CC2CCCCC2)nc2c(-c3ccc(Cl)cc3)n[nH]c2c1=O | 74% |

system: DU-145; experiment: Cytotoxicity against human DU145 cells at 100 uM after 2 days by sulforhodamine B assay; type: functional; conditions: DU-145, 48 h; summary of the method: as §1

| Structure (SMILES) | inhibition at 100 µM |
| --- | --- |
| COc1cccc(Cc2nc3c(-c4ccc(Cl)cc4)n[nH]c3c(=O)n2NC(=O)c2ccccc2)c1 | 93.2% |
| CCCCCc1nc2c(-c3ccc(Cl)cc3)n[nH]c2c(=O)n1NC(=O)c1cccc(C)c1 | 88.8% |
| O=C(Nn1c(-c2cccc([N+](=O)[O-])c2)nc2c(-c3cccc(Cl)c3)n[nH]c2c1=O)c1ccccc1 | 93.8% |
| O=C(Cc1ccccc1)Nn1c(CC2CCCCC2)nc2c(-c3ccc(Cl)cc3)n[nH]c2c1=O | 79.8% |
| CC(C)(C)c1ccc(C(=O)Nn2c(CCC3CCCC3)nc3c(-c4ccc(Cl)cc4)n[nH]c3c2=O)cc1 | 64.2% |
| O=C(Nn1c(CCC2CCCC2)nc2c(-c3ccc(Cl)cc3)n[nH]c2c1=O)c1ccccc1 | 89.6% |
| O=C(Nn1c(-c2ccccc2)nc2c(-c3ccc(Cl)cc3)n[nH]c2c1=O)c1ccccc1 | 90.2% |
| COc1cccc(-c2nc3c(-c4ccco4)n[nH]c3c(=O)n2NC(=O)c2ccccc2)c1 | 50.5% |

system: DU-145; experiment: Growth inhibition of human DU145 cells after 2 days by MTT assay; type: functional; conditions: DU-145, 48 h
Summary of the method: (§2)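 HT-29 and DU-145 cells seeded at 5 × 10⁴ cells/mL; serial concentrations added in duplicate; 37 °C, 5% CO₂, two days. MTT dye (Cell Titer96) for up to 4 h at 37 °C, then solubilization/stop mix overnight at room temperature; OD at 570 nm. GI₅₀ = concentration giving 50% growth inhibition; mean ± SEM of three or more experiments; doxorubicin as internal standard.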

| Structure (SMILES) | GI50 |
| --- | --- |
| COc1cccc(Cc2nc3c(-c4ccc(Cl)cc4)n[nH]c3c(=O)n2NC(=O)c2ccccc2)c1 | 44.9 µM |
| CCCCCc1nc2c(-c3ccc(Cl)cc3)n[nH]c2c(=O)n1NC(=O)c1cccc(C)c1 | 12.9 µM |
| O=C(Cc1ccccc1)Nn1c(CC2CCCCC2)nc2c(-c3ccc(Cl)cc3)n[nH]c2c1=O | 15.1 µM |
| CC(C)(C)c1ccc(C(=O)Nn2c(CCC3CCCC3)nc3c(-c4ccc(Cl)cc4)n[nH]c3c2=O)cc1 | 21.5 µM |
| O=C(Nn1c(CCC2CCCC2)nc2c(-c3ccc(Cl)cc3)n[nH]c2c1=O)c1ccccc1 | 10.2 µM |
| O=C(Nn1c(-c2ccccc2)nc2c(-c3ccc(Cl)cc3)n[nH]c2c1=O)c1ccccc1 | 20.1 µM |

system: HT-29; experiment: Growth inhibition of human HT-29 cells after 2 days by MTT assay; type: functional; conditions: HT-29, 48 h; summary of the method: as §2

| Structure (SMILES) | GI50 |
| --- | --- |
| COc1cccc(Cc2nc3c(-c4ccc(Cl)cc4)n[nH]c3c(=O)n2NC(=O)c2ccccc2)c1 | 22.1 µM |
| CCCCCc1nc2c(-c3ccc(Cl)cc3)n[nH]c2c(=O)n1NC(=O)c1cccc(C)c1 | 5.37 µM |
| O=C(Cc1ccccc1)Nn1c(CC2CCCCC2)nc2c(-c3ccc(Cl)cc3)n[nH]c2c1=O | 6.39 µM |
| CC(C)(C)c1ccc(C(=O)Nn2c(CCC3CCCC3)nc3c(-c4ccc(Cl)cc4)n[nH]c3c2=O)cc1 | 20.6 µM |
| O=C(Nn1c(CCC2CCCC2)nc2c(-c3ccc(Cl)cc3)n[nH]c2c1=O)c1ccccc1 | 1.8 µM |
| O=C(Nn1c(-c2ccccc2)nc2c(-c3ccc(Cl)cc3)n[nH]c2c1=O)c1ccccc1 | 20.6 µM |

target: Glycogen synthase kinase-3 beta (Homo sapiens) (UniProt P49841); experiment: Inhibition of human GSK3-beta at 10 uM; conditions: not given
Sequence (P49841 whole entry, looked up): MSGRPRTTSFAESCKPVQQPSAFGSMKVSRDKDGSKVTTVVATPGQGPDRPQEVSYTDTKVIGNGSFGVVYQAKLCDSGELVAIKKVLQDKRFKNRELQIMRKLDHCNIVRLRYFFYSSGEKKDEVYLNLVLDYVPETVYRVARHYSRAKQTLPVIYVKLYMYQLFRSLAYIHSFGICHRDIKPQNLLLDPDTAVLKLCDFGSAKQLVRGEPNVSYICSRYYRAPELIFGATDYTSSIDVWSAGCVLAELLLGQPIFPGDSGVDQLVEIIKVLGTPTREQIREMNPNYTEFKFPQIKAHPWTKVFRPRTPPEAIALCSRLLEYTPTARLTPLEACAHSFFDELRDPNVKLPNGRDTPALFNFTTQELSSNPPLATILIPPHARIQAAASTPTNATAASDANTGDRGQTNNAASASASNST

| Structure (SMILES) | inhibition |
| --- | --- |
| CCCCCc1nc2c(-c3ccc(Cl)cc3)n[nH]c2c(=O)n1NC(=O)c1cccc(C)c1 | 94% |
| O=C(Cc1ccccc1)Nn1c(CC2CCCCC2)nc2c(-c3ccc(Cl)cc3)n[nH]c2c1=O | 89% |

target: Epidermal growth factor receptor (Homo sapiens) (UniProt P00533); experiment: Inhibition of human EGFR assessed as remaining enzyme activity at 10 uM; values are per cent of control; conditions: not given
Sequence (P00533 whole entry): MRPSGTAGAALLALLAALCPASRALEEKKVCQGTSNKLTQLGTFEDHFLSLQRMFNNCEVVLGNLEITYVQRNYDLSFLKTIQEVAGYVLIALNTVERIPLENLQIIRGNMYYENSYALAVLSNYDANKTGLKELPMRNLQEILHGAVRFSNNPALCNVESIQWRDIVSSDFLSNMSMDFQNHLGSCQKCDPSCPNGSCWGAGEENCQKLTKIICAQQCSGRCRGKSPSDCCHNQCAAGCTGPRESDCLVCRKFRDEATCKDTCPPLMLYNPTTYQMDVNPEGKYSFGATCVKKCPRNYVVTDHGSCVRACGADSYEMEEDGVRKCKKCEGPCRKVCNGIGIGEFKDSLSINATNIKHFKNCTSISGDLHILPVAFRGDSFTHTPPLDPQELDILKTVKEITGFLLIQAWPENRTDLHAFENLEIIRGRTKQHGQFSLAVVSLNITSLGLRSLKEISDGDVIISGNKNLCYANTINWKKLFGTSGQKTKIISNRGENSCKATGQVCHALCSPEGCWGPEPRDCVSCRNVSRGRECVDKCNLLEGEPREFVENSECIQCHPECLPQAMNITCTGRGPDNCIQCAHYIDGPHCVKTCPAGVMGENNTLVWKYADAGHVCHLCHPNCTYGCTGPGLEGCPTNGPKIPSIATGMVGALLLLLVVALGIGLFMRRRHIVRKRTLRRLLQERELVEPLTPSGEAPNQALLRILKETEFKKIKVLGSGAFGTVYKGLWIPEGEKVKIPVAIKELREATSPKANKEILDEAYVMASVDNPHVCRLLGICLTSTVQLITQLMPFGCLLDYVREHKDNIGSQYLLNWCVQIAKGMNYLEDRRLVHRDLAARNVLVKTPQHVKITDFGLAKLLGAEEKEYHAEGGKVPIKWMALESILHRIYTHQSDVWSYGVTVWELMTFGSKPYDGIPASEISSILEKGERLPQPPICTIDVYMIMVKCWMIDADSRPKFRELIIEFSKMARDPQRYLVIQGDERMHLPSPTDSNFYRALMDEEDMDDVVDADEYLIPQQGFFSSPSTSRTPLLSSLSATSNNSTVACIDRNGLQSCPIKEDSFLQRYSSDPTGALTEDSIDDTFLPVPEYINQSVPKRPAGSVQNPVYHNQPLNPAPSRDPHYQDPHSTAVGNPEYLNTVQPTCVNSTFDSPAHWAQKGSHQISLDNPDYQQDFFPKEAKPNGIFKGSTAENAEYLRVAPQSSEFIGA

| Structure (SMILES) | residual activity |
| --- | --- |
| CCCCCc1nc2c(-c3ccc(Cl)cc3)n[nH]c2c(=O)n1NC(=O)c1cccc(C)c1 | 82% |
| O=C(Cc1ccccc1)Nn1c(CC2CCCCC2)nc2c(-c3ccc(Cl)cc3)n[nH]c2c1=O | 113% |

system: SK-MEL-2; experiment: Cytotoxicity against human SK-MEL-2 cells at 100 uM after 2 days by sulforhodamine B assay; type: functional; conditions: SK-MEL-2, 48 h; summary of the method: as §1

| Structure (SMILES) | inhibition at 100 µM |
| --- | --- |
| O=C(Nn1c(-c2cccc([N+](=O)[O-])c2)nc2c(-c3cccc(Cl)c3)n[nH]c2c1=O)c1ccccc1 | 78.2% |
| COc1cccc(-c2nc3c(-c4ccco4)n[nH]c3c(=O)n2NC(=O)c2ccccc2)c1 | 43.2% |

target: Glycogen synthase kinase-3 beta (Homo sapiens) (UniProt P49841); experiment: Inhibition of human GSK3-beta assessed as remaining enzyme activity at 10 uM; values are per cent of control; conditions: not given

| Structure (SMILES) | residual activity |
| --- | --- |
| CCCCCc1nc2c(-c3ccc(Cl)cc3)n[nH]c2c(=O)n1NC(=O)c1cccc(C)c1 | 6% |
| O=C(Cc1ccccc1)Nn1c(CC2CCCCC2)nc2c(-c3ccc(Cl)cc3)n[nH]c2c1=O | 11% |

system: A549; experiment: Cytotoxicity against human A549 cells at 100 uM after 2 days by sulforhodamine B assay; type: functional; conditions: A549, 48 h; summary of the method: as §1

| Structure (SMILES) | inhibition at 100 µM |
| --- | --- |
| COc1cccc(-c2nc3c(-c4ccco4)n[nH]c3c(=O)n2NC(=O)c2ccccc2)c1 | 53.8% |

target: Platelet-derived growth factor receptor alpha (Homo sapiens) (UniProt P16234); experiment: Inhibition of human PDGFRalpha assessed as remaining enzyme activity at 10 uM; values are per cent of control; conditions: not given
Sequence (P16234 whole entry): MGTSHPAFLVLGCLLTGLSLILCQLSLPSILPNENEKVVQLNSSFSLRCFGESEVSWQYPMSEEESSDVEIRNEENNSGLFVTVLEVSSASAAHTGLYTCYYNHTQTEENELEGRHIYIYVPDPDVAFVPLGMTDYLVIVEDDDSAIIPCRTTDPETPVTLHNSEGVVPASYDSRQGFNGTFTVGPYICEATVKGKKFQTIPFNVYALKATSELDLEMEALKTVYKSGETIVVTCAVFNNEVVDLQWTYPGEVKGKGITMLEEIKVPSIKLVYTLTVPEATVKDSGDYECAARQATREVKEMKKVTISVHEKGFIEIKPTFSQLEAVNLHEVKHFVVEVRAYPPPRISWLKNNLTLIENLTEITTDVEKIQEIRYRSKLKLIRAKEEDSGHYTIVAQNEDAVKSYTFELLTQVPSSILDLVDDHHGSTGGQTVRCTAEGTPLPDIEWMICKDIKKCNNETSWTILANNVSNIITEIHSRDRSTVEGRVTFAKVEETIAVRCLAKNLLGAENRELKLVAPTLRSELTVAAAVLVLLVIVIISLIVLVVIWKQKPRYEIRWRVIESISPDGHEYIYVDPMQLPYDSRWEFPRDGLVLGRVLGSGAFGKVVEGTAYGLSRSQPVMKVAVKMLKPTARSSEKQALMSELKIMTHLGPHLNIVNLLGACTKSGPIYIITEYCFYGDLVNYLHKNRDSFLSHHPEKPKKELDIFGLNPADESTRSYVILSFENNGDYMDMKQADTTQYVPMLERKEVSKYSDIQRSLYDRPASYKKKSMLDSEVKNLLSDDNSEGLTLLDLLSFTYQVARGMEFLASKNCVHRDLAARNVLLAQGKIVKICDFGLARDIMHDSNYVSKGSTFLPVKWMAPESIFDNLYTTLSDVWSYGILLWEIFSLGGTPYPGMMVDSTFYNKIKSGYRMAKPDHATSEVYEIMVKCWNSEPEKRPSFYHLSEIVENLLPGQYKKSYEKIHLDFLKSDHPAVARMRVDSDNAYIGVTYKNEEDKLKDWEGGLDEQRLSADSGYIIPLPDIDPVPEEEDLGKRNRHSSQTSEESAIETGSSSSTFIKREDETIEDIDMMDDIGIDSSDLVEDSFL

| Structure (SMILES) | residual activity |
| --- | --- |
| CCCCCc1nc2c(-c3ccc(Cl)cc3)n[nH]c2c(=O)n1NC(=O)c1cccc(C)c1 | 92% |
| O=C(Cc1ccccc1)Nn1c(CC2CCCCC2)nc2c(-c3ccc(Cl)cc3)n[nH]c2c1=O | 77% |

target: T1, Aurora kinase A (Homo sapiens); experiment: Inhibition of human Aurora A assessed as remaining enzyme activity at 10 uM; values are per cent of control; conditions: not given

| Structure (SMILES) | residual activity |
| --- | --- |
| CCCCCc1nc2c(-c3ccc(Cl)cc3)n[nH]c2c(=O)n1NC(=O)c1cccc(C)c1 | 7% |
| O=C(Cc1ccccc1)Nn1c(CC2CCCCC2)nc2c(-c3ccc(Cl)cc3)n[nH]c2c1=O | 26% |
